Reference: ChEMBL document CHEMBL3286247, “Expansion of Antibacterial Spectrum of Muraymycins toward Pseudomonas aeruginosa” (ACS Med Chem Lett, 2014)
pIC50: −log10 of the molar value. Values after ≈ are worked out from the molar mass of the structure shown.

Assays:
[1] = system: Pseudomonas aeruginosa; test: Antibacterial activity against Pseudomonas aeruginosa PAO1 assessed as growth inhibition after 20 hrs by microdilution method; type: functional; conditions: PAO1, 20 h
Summary of the method: (§1)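 Broth microdilution per CLSI in cation-adjusted Mueller-Hinton broth, using serial 2-fold compound dilutions. Each strain was inoculated at 5 × 10⁴ CFU per well in 0.1 mL. Plates were incubated at 35 °C for 20 h, and the MIC was then scored.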

[2] = Inhibition of Staphylococcus aureus MraY by fluorescence assay
Summary of the method: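 Purified S. aureus MraY was given UDP-MurNAc-dansylpentapeptide as substrate. Formation of dansylated lipid I was followed by fluorescence enhancement (excitation 355 nm, emission 535 nm).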

[3] = system: Pseudomonas aeruginosa; test: Antibacterial activity against Pseudomonas aeruginosa YY165 deltamexB mutant assessed as growth inhibition after 20 hrs by microdilution method; type: functional; conditions: YY165, 20 h
Summary of the method: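 Broth microdilution per CLSI in cation-adjusted Mueller–Hinton broth; serial 2-fold compound dilutions inoculated with 5 × 10⁴ CFU per well (0.1 mL), incubated 35 °C for 20 h, then MIC scored. Strain YY165 is a MexB deletion mutant lacking the inner-membrane transporter of the MexAB-OprM efflux system.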

[4] = system: Pseudomonas aeruginosa; test: Antibacterial activity against Pseudomonas aeruginosa ATCC 25619 assessed as growth inhibition after 20 hrs by microdilution method; type: functional; conditions: ATCC 25619, 20 h; summary of the method: as §1
[5] = system: Pseudomonas aeruginosa; test: Antibacterial activity against clinical isolate Pseudomonas aeruginosa SR27156 assessed as growth inhibition after 20 hrs by microdilution method; type: functional; conditions: SR27156, 20 h; summary of the method: as §1
[6] = system: Pseudomonas aeruginosa; test: Antibacterial activity against Pseudomonas aeruginosa ATCC 27853 assessed as growth inhibition after 20 hrs by microdilution method; type: functional; conditions: ATCC 27853, 20 h; summary of the method: as §1
[7] = Metabolic stability in rat liver microsomes assessed as compound remaining at 2 uM after 30 mins incubation by LC-MS/MS analysis
[8] = Metabolic stability in human liver microsomes assessed as compound remaining at 2 uM after 30 mins incubation by LC-MS/MS analysis
[9] = system: HepG2; test: Cytotoxicity against human HepG2 cells; type: functional, cell-based

| SMILES | MIC [1] [µg/mL] | pIC50 [2] | MIC [3] [µg/mL] | MIC [4] [µg/mL] | MIC [5] [µg/mL] | MIC [6] [µg/mL] | remaining at 0.5 h, 2 µM [7] [%] | remaining at 0.5 h, 2 µM [8] [%] | IC50 [9] [µg/mL] |
| --- | --- | --- | --- | --- | --- | --- | --- | --- | --- |
| CCCCCCCCCCCCCCC[C@H](NC(=O)c1ccc2ccccc2n1)C(=O)NCCCN[C@H](C(=O)O)[C@H](O[C@@H]1O[C@H](CN)[C@@H](O)[C@H]1O)[C@H]1O[C@@H](n2ccc(=O)[nH]c2=O)[C@H](O)[C@@H]1O | > 64 | 6.98 | > 64 | > 64 | > 64 | > 64 |  |  |  |
| N=C(N)NCCCCCC(=O)NCCCCCC(=O)NCCCN[C@H](C(=O)O)[C@H](O[C@@H]1O[C@H](CN)[C@@H](O)[C@H]1O)[C@H]1O[C@@H](n2ccc(=O)[nH]c2=O)[C@H](O)[C@@H]1O | > 64 | 5.83 | > 64 | > 64 | > 64 | > 64 |  |  |  |
| CCCCCCCCC(=O)NCCCCCC(=O)NCCCN[C@H](C(=O)O)[C@H](O[C@@H]1O[C@H](CN)[C@@H](O)[C@H]1O)[C@H]1O[C@@H](n2ccc(=O)[nH]c2=O)[C@H](O)[C@@H]1O | > 64 | 7.01 | > 64 | > 64 | > 64 | > 64 |  |  |  |
| CC(C)CCCC(=O)N[C@@H](CCCNC(=N)N)C(=O)NCCCN[C@H](C(=O)O)[C@H](O[C@@H]1O[C@H](CN)[C@@H](O)[C@H]1O)[C@H]1O[C@@H](n2ccc(=O)[nH]c2=O)[C@H](O)[C@@H]1O | > 64 | 6.65 | > 64 | > 64 | > 64 | > 64 |  |  |  |
| CCCCCCCCCCC(=O)N[C@@H](CCCNC(=N)N)C(=O)NCCCN[C@H](C(=O)O)[C@H](O[C@@H]1O[C@H](CN)[C@@H](O)[C@H]1O)[C@H]1O[C@@H](n2ccc(=O)[nH]c2=O)[C@H](O)[C@@H]1O | > 64 | 8.01 | > 64 | 32 (≈ 38.6 µM) | > 64 | > 64 |  |  |  |
| CCCCCCCCCCCCCC(=O)N[C@@H](CCCNC(=N)N)C(=O)NCCCN[C@H](C(=O)O)[C@H](O[C@@H]1O[C@H](CN)[C@@H](O)[C@H]1O)[C@H]1O[C@@H](n2ccc(=O)[nH]c2=O)[C@H](O)[C@@H]1O | 32 (≈ 36.7 µM) | 8.68 | 16 (≈ 18.3 µM) | 16 (≈ 18.3 µM) | 16 (≈ 18.3 µM) | 32 (≈ 36.7 µM) |  |  |  |
| CCCCCCCCCCCCCCCCC(=O)N[C@@H](CCCNC(=N)N)C(=O)NCCCN[C@H](C(=O)O)[C@H](O[C@@H]1O[C@H](CN)[C@@H](O)[C@H]1O)[C@H]1O[C@@H](n2ccc(=O)[nH]c2=O)[C@H](O)[C@@H]1O | 16 (≈ 17.5 µM) | 8.80 | 8 (≈ 8.75 µM) | 16 (≈ 17.5 µM) | 16 (≈ 17.5 µM) | 32 (≈ 35 µM) | 81.1 | 89.5 |  |
| CCCCCCCCCCCCCCCCNC(=O)[C@@H](NCCCNC(=O)[C@@H](N)CCCNC(=N)N)[C@H](O[C@@H]1O[C@H](CN)[C@@H](O)[C@H]1O)[C@H]1O[C@@H](n2ccc(=O)[nH]c2=O)[C@H](O)[C@@H]1O | 32 (≈ 36.2 µM) | 7.91 | 16 (≈ 18.1 µM) | 16 (≈ 18.1 µM) | 16 (≈ 18.1 µM) | 16 (≈ 18.1 µM) |  |  |  |
| CCCCCCCCCCCCCCCCC(=O)N[C@@H](CCCNC(=N)N)C(=O)NCCCN[C@H](C(=O)NCCCCNC(=N)N)[C@H](O[C@@H]1O[C@H](CN)[C@@H](O)[C@H]1O)[C@H]1O[C@@H](n2ccc(=O)[nH]c2=O)[C@H](O)[C@@H]1O | 4 (≈ 3.9 µM) | 9.22 | 4 (≈ 3.9 µM) | 8 (≈ 7.8 µM) | 8 (≈ 7.8 µM) | 8 (≈ 7.8 µM) | 69.8 | 86.9 | 34 (≈ 33.1 µM) |
| CC(C)C[C@H](NC(=O)[C@@H](NC(=O)N[C@H](C(=O)O)C(C)C)[C@@H]1CCNC(=N)N1)C(=O)NCCCN[C@H](C(=O)O)[C@H](O[C@@H]1O[C@H](CN)[C@@H](O)[C@H]1O)[C@H]1O[C@@H](n2ccc(=O)[nH]c2=O)[C@H](O)[C@@H]1O [MURAMYCIN D2] | > 64 | 8.55 | 64 (≈ 69.9 µM) | 64 (≈ 69.9 µM) | 32 (≈ 34.9 µM) | > 64 |  |  |  |
